STAT3 act-1 – increases IL-6 driven STAT3 reporter signal | 190,000 tested, 0.91% active | AID 871 | activation (% of control), % at 5.6 µM | U3A cells, IL-6 STAT3-luciferase reporter, luminescence; 100% = signal with IL-6 EC80 alone;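 active means activation above the screen-wide mean of compound activation plus 3 SD, cut at about 130% in these data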
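System – human U3A cells carrying STAT3-luciferase construct · Probe or stimulus – Interleukin-6, 33 ng/mL · Schedule – compound 1 h, then IL-6 6 h at 37 °C · Signal – luminescence from STAT3-driven luciferase reporter · Evaluation – percent of IL-6-only median luminescence · Benchmarks – IL-6-only high control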
STAT1 act-1 – activators of IFN-gamma induced STAT1 signaling; AID 932; 200,000 tested, 2.6% active; activation (% of control), % at 5.5 µM; NIH 3T3 STAT1-luciferase reporter, luminescence; 100% = IFN-gamma alone, no compound;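 active means activation above the screen-wide mean activation plus 3 SD, cut at about 130% in these data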
STAT3 blocker – STAT3 signaling inhibition. AID 862. 190,000 tested, 0.89% active. U3A cells, IL-6 STAT3-luciferase reporter, luminescence; host cell line lacks STAT1. inhibition, % at 5.5 µM;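 active means inhibition above the mean inhibition across all screened compounds plus 3 SD, cut at about 44% in these data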
APP 5'UTR act – APP 5'UTR luciferase reporter activation. SH-SY5Y APP 5'UTR luciferase reporter, luminescence; zero percent = DMSO vehicle wells. activation, % at 2 µM. 190,000 tested, 1% active. AID 1276;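 active means activation above a set limit, based on mean plus 3 SD of controls, cut at about 140% in these data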
NF-kB expr up – raises NF-kB expression in human neuronal cells; NF-kB reporter expression; hits give high values; fold change at 12.5 µM; 190,000 tested, 1.6% active; in the data active means fold change above about 3.3
STAT1 blocker – STAT1 signaling inhibition | inhibition, % at 5.5 µM | NIH 3T3 STAT1-luciferase reporter, IFN-gamma, luminescence | 200,000 tested, 0.35% active;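 active means inhibition above a set limit, the mean inhibition across all tested compounds plus 3 SD, cut at about 34% in these data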
STAT3 act-2 – STAT3 activation, confirmation assay | 1,200 tested, 64% active | U3A STAT3-luciferase reporter, IL-6 potentiation, luminescence; U3A cells lack STAT1; 100 means same as IL-6 alone | potentiation (% of control), % at 5.7 µM | shares compounds with STAT3 act-1;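 active means percent activation of the STAT3 luciferase reporter above a set limit taken from the earlier primary screen, cut at about 130% in these data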
NFkB act 2 – activates NF-kappaB, counter-screen to STAT3 activators; shares compounds with STAT3 act-1; human cells, NF-kappaB reporter activation; activation (% of control), % at 5.7 µM; 1,200 tested, 11% active; in the data active means activation above about 120%;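 further: reporter induced by TNF-alpha stimulation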
STAT1 act-2 – counter-screen for STAT3 activators: STAT1 activation. shares compounds with STAT3 act-1. NIH 3T3 STAT1-luciferase reporter, IFN-gamma, luminescence. 1,200 tested, 13% active. AID 1318. activation (% of control), % at 5.7 µM;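 active means activation above the solvent-only control well mean plus 3 SD, set per screening run, cut at about 120% in these data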
A number is an active result; n = inactive; x = not tested or not shown. In the library only some 5.1% were active in any assay of this set; here they are far more common.

SMILES | STAT3 act-1 | STAT1 act-1 | STAT3 blocker | APP 5'UTR act | NF-kB expr up | STAT1 blocker | STAT3 act-2 | NFkB act 2 | STAT1 act-2
Cc1ccc(NC(=O)c2ccc(OC(F)(F)F)cc2)cc1S(=O)(=O)N(C)C | n | n | n | n | n | n | x | x | x
O=P1(O)C=C(c2ccccc2)OC(c2ccccc2)=C1 | 136 | n | n | n | n | n | 145 | n | 127
C[n+]1c2n(c3ccccc31)N=C(c1ccc(Br)cc1)CS2 | 136 | n | n | n | n | n | n | n | n
CC1COc2ccccc2N1C(=O)c1ccc(Cl)nc1 (stereo not given) | 145 | n | n | n | n | n | 136 | n | n
c1ccc2c(c1)[nH]c1c(N3CCOCC3)ncnc12 | 140 | n | n | n | n | n | 134 | n | n
CCCC(=O)Nc1nc(C)c(-c2csc(Nc3ccc(Cl)cc3)n2)s1 | 177.5 | n | n | n | n | n | 162.5 | n | n
COc1cccc(-c2cc(C(F)(F)F)c3c(N)c(C#N)sc3n2)c1 | 153 | n | n | n | n | n | 134 | n | n
CNC(=O)N(O)C1N(c2ccccc2)C(=S)SC1(C)C (stereo not given) | n | n | n | n | n | n | x | x | x
CCn1c(/C=C2\C(=O)N(C)c3ccccc32)nc2ccccc2c1=O | 137.1 | n | n | n | n | n | n | n | n
CC(=O)Nc1cccc(C(=O)NC(C)c2ccc(S(N)(=O)=O)cc2)c1 (stereo not given) | 148 | n | n | n | n | n | n | n | n
CCc1nn(-c2cc(Cl)ccc2OC)c2c1C(=O)CCC2 | n | n | n | n | n | n | x | x | x
Cc1nn(-c2ccccc2)c(Cl)c1/C=N/NC(=O)c1ccccc1NS(=O)(=O)c1cccs1 | n | n | n | n | n | n | x | x | x
O=C(NC1CCCC1)c1cccc(NC(=O)c2ccco2)c1 | n | n | n | n | n | n | x | x | x
CC(=O)c1cccc(NC(=S)NC(=O)c2ccccc2C)c1 | n | n | n | n | n | n | x | x | x
CCCSc1nnc(Sc2nnnn2-c2ccccc2)s1 | 178 | n | n | n | n | n | 147 | n | n
CCN(CC)S(=O)(=O)c1ccc(C(=O)Oc2cc(C)[nH]c(=O)c2[N+](=O)[O-])cc1 | n | n | n | n | n | n | x | x | x
COc1cccc(-c2nc(Oc3cccc(C)c3C)c3ccccc3n2)c1O | 140.0 | n | n | n | n | n | 136.5 | n | n
O=C(C1CCCO1)N1CCN(c2c3c(nc4cc(-c5ccc(F)cc5)nn24)CCC3)CC1 (stereo not given) | 136.5 | n | n | n | n | n | n | n | n
COc1ccc(Cl)cc1C(=O)NNC(=O)c1cccc([N+](=O)[O-])c1 | n | n | n | n | n | n | x | x | x
COCCNC(=O)c1ccccc1NC(=O)c1cccc([N+](=O)[O-])c1C | n | n | n | n | n | n | x | x | x
Cn1nc(-c2ccc(Cl)cc2)c2cc(C(=O)NCCCN3CCCC3)sc21 | 165.8 | n | n | n | n | n | 154.9 | n | n
CCc1nnc(NC(=O)CSc2nc3cc(OC)c(OC)cc3cc2C)s1 | n | n | n | n | n | n | x | x | x
CN(C)C(=O)c1nc2ccccc2s1 | n | n | n | n | n | n | x | x | x
CCN1CCN(S(=O)(=O)c2ccc(Oc3ccccc3OC)cc2)CC1 | n | n | n | n | n | n | x | x | x
c1ccc2c(c1)ncc1cccn12 | 143 | n | n | n | n | n | 138 | n | n
SMILES | STAT3 act-1 | STAT1 act-1 | STAT3 blocker | APP 5'UTR act | NF-kB expr up | STAT1 blocker | STAT3 act-2 | NFkB act 2 | STAT1 act-2
Cc1cccc2sc(NC(=O)c3ccc(NS(=O)(=O)c4cccs4)cc3)nc12 | n | n | n | n | n | n | x | x | x
O=C(OCc1ccc(F)cc1)c1ccc2ccccc2n1 | n | n | n | n | n | n | x | x | x
CCOC(=O)c1cnn(-c2nc3c(C)cccc3s2)c1C | 152 | n | n | n | n | n | n | n | n
CCOC(=O)c1sc(N(Cc2ccccc2)C(=O)COC(=O)c2ccccc2O)nc1C | n | n | n | n | n | n | x | x | x
Cc1ccc(S(=O)(=O)/N=C2/C=C(Sc3ncn[nH]3)C(=O)c3ccccc32)cc1 | 140.7 | n | n | n | n | n | n | n | n
O=C(NCc1ccc(-n2cccc2)cc1)c1cccc(F)c1 | n | n | n | n | n | n | x | x | x
O=C(Cc1cccs1)Nc1ccccn1 | 157 | n | n | n | n | n | 137 | n | n
CCCc1ccc(OCc2ccc(C(=O)NCc3cccnc3)o2)c(OC)c1 | n | n | n | n | n | n | x | x | x
Cc1occc1-c1nnc(SCC(=O)c2c[nH]c3ccccc23)n1C | 145 | n | n | n | n | n | n | n | n
O=C(Nc1cccc(-c2nc3ccccc3s2)c1)c1cc(=O)c2ccccc2o1 | n | n | n | n | n | n | x | x | x
COCCNC(=O)c1cc2c(-c3ccccc3F)nn(C)c2s1 | n | n | n | n | n | n | x | x | x
COc1cc(OC)cc(C(=O)OCCNC(=O)Cn2cnc3c2c(=O)n(C)c(=O)n3C)c1 | n | n | n | n | n | n | x | x | x
Cc1sc2c(c1C)CN(C(C)(C)C)CN2C(=O)c1ccccc1 | 141.6 | n | n | n | n | n | n | n | n
O=C(Cc1cccs1)N/N=C\c1ccc(O)cc1 | 142 | n | n | n | n | n | n | 123 | 151
CC(=O)c1cc(C(=O)N2CCc3c([nH]c4ccccc34)C2CC(C)C)[nH]n1 (stereo not given) | 145 | n | n | n | n | n | 143 | n | n
COc1ccc(/C=C/C(=O)c2c(O)ccc3c(C)cc(=O)oc23)cc1 | n | n | n | n | n | n | x | x | x
COc1cccc(Nc2ncnc3ccccc23)c1 | n | n | n | n | n | n | x | x | x
OC1(c2cccc(C(F)(F)F)c2)CCN(c2ncnc3c2[nH]c2ccccc23)CC1 | n | n | n | n | n | n | x | x | x
COCCNC(=O)C(=O)NNC(=O)c1ccccc1OC | 141.7 | n | n | n | n | n | 136.9 | n | n
O=C(Cc1ccccc1)Nn1c(O)c(/C=C2\C=Nc3ccccc32)sc1=S | 170 | n | n | n | n | n | n | n | n
O=C(NC(=S)N1CCCc2ccccc21)c1ccccc1 | 167 | n | n | n | n | n | 149 | n | n
O=C(NCc1ccccc1F)c1ccc2c(c1)OCO2 | n | n | n | n | n | n | x | x | x
COCCNS(=O)(=O)c1ccc(SC)cc1 | n | n | n | n | n | n | x | x | x
O=C(Cc1c[nH]c2ccccc12)Nc1nnc(C2CC2)s1 | 136.6 | n | n | n | n | n | 168.3 | n | n
